Measurements published in the array DNA melting data of Ke et al. (doi:10.1101/2024.01.08.574731).

Tests used:
[1] = melting temperature; fluorescence melt of hairpins on a sequencing array, two-state fit, raised by 9.35 °C to match UV melts; settings: sodium 0.088 M
Procedure, shortened: (§1)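 Bootstrapped two-state fits yielded melting temperature and folding enthalpy for library hairpins. Cy3 fluorescence, with annealed Cy3 and quencher oligos, was imaged on a sequenced MiSeq flow cell in 50 mM Na-HEPES pH 8.0, 25 mM NaCl in 2.5 °C steps up to 60 °C, and normalised to pre-quench Cy3 and to control constructs. Four replicates were combined by inverse variance, and fitted temperatures were raised by 9.35 °C to match UV melts.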

[2] = folding enthalpy; higher = less favourable; fluorescence melt of hairpins on a sequencing array, two-state fit; settings: sodium 0.088 M
Procedure, shortened: as §1

Sequence | Tm [1] | folding enthalpy [2]
GTCTCCTCGAAAGAGGAC (((..(((....)))))) | 32 °C | -9.88 kcal/mol
GTGTCCGAAAGGAACCAC ((((((....)))..))) | 35.3 °C | -12.6 kcal/mol
GGGTTATCGAAAGATCCC (((..(((....)))))) | 34.9 °C | -24.3 kcal/mol
GGGAAGGGAAACCTTCCC (((((((....))))))) | 65.4 °C | -35.5 kcal/mol
GCGTGGGCGAAAGCCCGC (((..(((....)))))) | 57.7 °C | -9.77 kcal/mol
GCGAGTCTCGC ((((...)))) | 50.1 °C | -19.8 kcal/mol
CGTACCGGAAACGGACG (((.(((....)))))) | 45.7 °C | -21.2 kcal/mol
GATCCTTTAAGGATC ((((((...)))))) | 55.6 °C | -33.1 kcal/mol
GCCTTCGAAAGAAACGGC ((((((....)))..))) | 36.2 °C | -23.7 kcal/mol
GTGTGGGGAAACCTACAC ((((.((....)).)))) | 50.6 °C | -32.6 kcal/mol
GGAATCGCGAAAGCGTCC (((..(((....)))))) | 29.2 °C | -8.44 kcal/mol
GGGTTAGGAAACTAACTC (.(((((....))))).) | 42.3 °C | -25.8 kcal/mol
GCCAAGCGAAAGCGTCGC ((.(.((....)).).)) | 45.5 °C | -12.9 kcal/mol
GATCACTTCGTGATC ((((((...)))))) | 58.9 °C | -46.6 kcal/mol
GATCTATCCCTAGATC ((((((....)))))) | 41.4 °C | -32.4 kcal/mol
GATCTATGGTTAGATC ((((((....)))))) | 41.5 °C | -36 kcal/mol
GATCACATATGTGATC ((((((....)))))) | 58.9 °C | -41.9 kcal/mol
GATCCTTCGTAGGATC ((((((....)))))) | 53 °C | -33.7 kcal/mol
GGCGAGGGAAACTTCGCC (((((.(....).))))) | 57.4 °C | -50.1 kcal/mol
GTTAGTCGAAAGACAAC (((.(((....)))))) | 39.5 °C | -20.4 kcal/mol
GTGACGGGAAACCACCAC (((..((....))..))) | 27.4 °C | -15.7 kcal/mol
GGATTCGGAAACAAATCC (((((.(....).))))) | 35.8 °C | -22.9 kcal/mol
GCTTGCCGAAAGGCCAGC (((.(((....))).))) | 54.1 °C | -27.9 kcal/mol

Sequence | Tm [1] | folding enthalpy [2]
GCATATTCGAAAGAATGC (((..(((....)))))) | 34 °C | -18.7 kcal/mol
GATCGGTACCCGATC ((((((...)))))) | 57.2 °C | -39.3 kcal/mol
GATCGGGTGTCCGATC ((((((....)))))) | 58.3 °C | -37.7 kcal/mol
GATCCTGTGTAGGATC ((((((....)))))) | 52.3 °C | -31.5 kcal/mol
GCTCAAGGAAACTCGAGC ((((.((....)).)))) | 38.3 °C | -30.5 kcal/mol
GAGTCGGGAAACTGACTC (((((.(....).))))) | 52.6 °C | -40.2 kcal/mol
GCTCATGCGAAAGCAAGC (((..(((....)))))) | 35 °C | -10.8 kcal/mol
GCCCACGGAAACATGGGC (((((.(....).))))) | 50.7 °C | -30.8 kcal/mol
GACGCACGAAAGTGAGTC (((.(((....))).))) | 60 °C | -40 kcal/mol
GTTCCGGGAAACTGGAAC (((((.(....).))))) | 52.5 °C | -39.6 kcal/mol
GATCGAGATATCGATC ((((((....)))))) | 58.7 °C | -38.2 kcal/mol
GCATTAGGAAACTAATGC (((((((....))))))) | 55.6 °C | -44.6 kcal/mol
GCCTCCGAAAGGACGGC ((((((....))).))) | 56.5 °C | -30.9 kcal/mol
GGCCTGCGAAAGCACGCC (((.(((....))).))) | 53.4 °C | -37.6 kcal/mol
GCCCGGGGAAACTCGGGC (((((.(....).))))) | 67.2 °C | -37.5 kcal/mol
CGAAAACGGAAACGTTCG (((..(((....)))))) | 37 °C | -19.8 kcal/mol
GAGCCGCCGAAAGGCCTC (((..(((....)))))) | 33.1 °C | -8.95 kcal/mol
GCGAGTCGAAAGACCGC (((.(((....)))))) | 66.8 °C | -35.1 kcal/mol
GCCAACGAAAGTTCGGGC ((((((....)))..))) | 43.8 °C | -30 kcal/mol
GCATGAGGAAACTCACGC ((.((((....)))).)) | 41.3 °C | -28 kcal/mol
GACCCCGAAAGGGCTGTC ((((((....)))..))) | 40.9 °C | -14.6 kcal/mol
GCGTAGCGAAAGCGGCGC (((..((....))..))) | 69.1 °C | -22.4 kcal/mol
GTTTCACGAAAGTGGAAC (((.(((....))).))) | 52.2 °C | -30.5 kcal/mol

Sequence | Tm [1] | folding enthalpy [2]
GTCTGACCGAAAGGTGAC (((..(((....)))))) | 38.9 °C | -19.3 kcal/mol
GACGGTCCGAAAGGAGTC (((..(((....)))))) | 34.2 °C | -14.2 kcal/mol
GGGGGGGGAAACCCCTCC ((.((((....)))).)) | 60.9 °C | -17.5 kcal/mol
CGCAACGGAAACGTGCG (((.(((....)))))) | 56.5 °C | -31.8 kcal/mol
GGACGGCGAAAGCCTTCC (((.(((....))).))) | 52.5 °C | -22.6 kcal/mol
GGCAAGACGAAAGTCGCC (((..(((....)))))) | 54.2 °C | -18.9 kcal/mol
GCACCGCGAAAGCAGCGC ((.(.((....)).).)) | 46.5 °C | -18.2 kcal/mol
GAGTGGGGAAACTCACTC (((((.(....).))))) | 49.2 °C | -40.9 kcal/mol
GAGGAAGGAAACTTCCTC (((((((....))))))) | 59 °C | -35.5 kcal/mol
GCTAGTGGAAACATTGGC ((.(.((....)).).)) | 28.2 °C | -10.7 kcal/mol
GACCTGGCGAAAGCCGTC (((..(((....)))))) | 34.9 °C | -5.62 kcal/mol
GGGAGTCGAAAGACGCCC (((.(((....))).))) | 64.3 °C | -30 kcal/mol
GTTCGGGGAAACTCGAGC (.(((.(....).))).) | 35.9 °C | -19.7 kcal/mol
GCTCGGCGAAAGCCTAGC (((.(((....))).))) | 52.8 °C | -40.8 kcal/mol
GATCATGAGATGATC ((((((...)))))) | 43.4 °C | -32.5 kcal/mol
GATCCGTTCTCGGATC ((((((....)))))) | 60.7 °C | -42.2 kcal/mol
GATCATAAGTATGATC ((((((....)))))) | 47.7 °C | -33.6 kcal/mol
GATCCTGGAAAGGATC ((((((....)))))) | 59.5 °C | -35.6 kcal/mol
GAAAACGAAAGTTTTC ((((((....)))))) | 55 °C | -37.9 kcal/mol
GCATACGAAAGTACTGC ((((((....))).))) | 41.4 °C | -22.4 kcal/mol
GATCTCCCTTGAGATC ((((((....)))))) | 52.6 °C | -39.4 kcal/mol
GGCTTTCCGAAAGGAGCC (((..(((....)))))) | 45.2 °C | -24.5 kcal/mol
GTCGATCGAAAGATTGAC (((.(((....))).))) | 53.6 °C | -51.8 kcal/mol

Sequence | Tm [1] | folding enthalpy [2]
GCAGGACGAAAGTCTTGC (((.(((....))).))) | 58.5 °C | -41.5 kcal/mol
GGTTATCCGAAAGGAACC (((..(((....)))))) | 30.2 °C | -15.2 kcal/mol
GGACACGCGAAAGCGTCC (((..(((....)))))) | 42.1 °C | -9.09 kcal/mol
GTCGGGGGAAACCTCGGC (.((.((....)).)).) | 44.9 °C | -35.4 kcal/mol
GGGAAGCGAAAGCTGCCC (((.(((....))).))) | 65.2 °C | -23.2 kcal/mol
GTTCGCGAAAGCGACAAC ((((((....)))..))) | 34.8 °C | -7.58 kcal/mol
GGTTCCGAAAGGACACC ((((((....))).))) | 48 °C | -24.5 kcal/mol
GATCTTTGGAAGATC ((((((...)))))) | 41.2 °C | -26.6 kcal/mol
GATTACGGAAACGCAATC ((((.((....)).)))) | 37.4 °C | -27.6 kcal/mol
GATCAGACGACTGATC ((((((....)))))) | 47.5 °C | -39.2 kcal/mol
GCGTTCGAAAGAAACGC ((((((....))).))) | 56.1 °C | -35.3 kcal/mol
GATCCACAAATGGATC ((((((....)))))) | 47.5 °C | -32.9 kcal/mol
GAGCCGCGAAAGCGCCTC (((.(((....))).))) | 46.4 °C | -16 kcal/mol
GAATAGGGAAACCCATTC ((((.((....)).)))) | 29.5 °C | -17.1 kcal/mol
GTAAACCCGAAAGGGTAC (((..(((....)))))) | 32.8 °C | -10.1 kcal/mol
CGGTCGGAAACGAGTCCG ((((((....)))..))) | 39.4 °C | -20.6 kcal/mol
GATCTTCCAAAGATC ((((((...)))))) | 43.2 °C | -27.4 kcal/mol
GGTGACGAAAGTCAAACC ((((((....)))..))) | 46.3 °C | -17.4 kcal/mol
GTGGCAGGAAACTACCAC ((((.((....)).)))) | 44.6 °C | -34.2 kcal/mol
GGCGTCGGAAACGATGCC (((.(((....))).))) | 65.7 °C | -38.2 kcal/mol
GACGTTCCGAAAGGAGTC (((..(((....)))))) | 36.6 °C | -17 kcal/mol
CGACCGCGGAAACGCTCG (((..(((....)))))) | 34 °C | -11.2 kcal/mol
GCTTAACGAAAGTTAGC (((.(((....)))))) | 44.9 °C | -21.7 kcal/mol
